Starred links: 1 amine or outer side, 2 acyl side, 3 side chain; linkers in the order of their positions; H or OH if unused. Positions of bridges follow the written chain, without caps; N, C: chain ends. Non-standard residues stand in square brackets, D forms with d. Residues, ends and D or L forms follow the SMILES beside them. ξ: configuration not given here. *: point of attachment. X1 = CC[C@H](C)[C@@H](N[*:1])[C@@H](O)CC(=O)O[C@H](C(=O)[C@H](C)C(=O)[*:2])C(C)C; Benzoyl(4-benzoyl) = O=C(c1ccccc1)c1ccc(C(=O)*)cc1; X2 = CC[C@H](C)[C@@H](N[*:1])[C@@H](O)CC(=O)[*:2]; Propanoyl(3-(4-MeO-Ph)) = COc1ccc(CCC(=O)*)cc1; NMeY = CN[C@@H](Cc1ccc(O)cc1)C(=O)O; NMeL = CN[C@@H](CC(C)C)C(=O)O; dHica = CC(C)C[C@@H](O)C(=O)O; dNMeL = CN[C@H](CC(C)C)C(=O)O; pGlu = O=C1CC[C@@H](C(=O)O)N1; NMeV = CN[C@H](C(=O)O)C(C)C; Hiv = CC(C)[C@H](O)C(=O)O; NMeA = CN[C@@H](C)C(=O)O; Lac = C[C@H](O)C(=O)O; OBn = c1ccc(CO*)cc1; Ahx = NCCCCCC(=O)O; ξP = O=C(O)C1CCCN1; βAla = NCCC(=O)O
species on record: Oryctolagus cuniculus; test: In vitro inhibition of protein synthesis in tobacco mosaic virus mRNA-encoded proteins in rabbit reticulocyte lysate; type: functional
Outline: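 Cell-free translation in rabbit reticulocyte lysate programmed with tobacco mosaic virus mRNA. Protein synthesis was measured as [³⁵S]methionine incorporation into the encoded proteins across a range of inhibitor concentrations, and IC50 was derived from the concentration dependence.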

Point of comparison: `CC[C@H](C)[C@H]1NC(=O)[C@@H](NC(=O)[C@@H](CC(C)C)N(C)C(=O)C2CCCN2C(=O)[C@H](C)O)[C@@H](C)OC(=O)[C@H](CC(C)C)N(C)C(=O)C2CCCN2C(=O)[C@H](CC(C)C)NC(=O)[C@@H](C)C(=O)[C@H](C(C)C)OC(=O)C[C@@H]1O` (stereo not given in full), IC50 9 µM. Against it:
- COc1ccc(C[C@@H](C(=O)NCCNC(=O)[C@H](CC(C)C)N(C)C(=O)[C@@H]2CCCN2C(=O)[C@H](C)O)N(C)C(=O)C2CCCN2C(=O)[C@H](CC(C)C)NC(=O)[C@@H](C)NC(=O)OCc2ccccc2)cc1 (stereo not given in full) — 31-fold higher, 275 µM
- COc1ccc(C[C@@H](C(=O)O[C@H](C)[C@H](NC(=O)[C@@H](CC(C)C)N(C)C(=O)[C@@H]2CCCN2C(=O)[C@H](C)O)C(=O)N2CCCCNC(=O)[C@H](C)C(=O)[C@H](C(C)C)OC(=O)C[C@H](O)[C@H]2CC(C)C)N(C)C(C)=O)cc1 — higher, > 1000 µM
- CC[C@H](C)[C@H]1NC(=O)[C@@H](NC(=O)[C@@H](CC(C)C)N(C)C(=O)[C@@H]2CCCN2C(=O)[C@H](C)OC(C)=O)[C@@H](C)OC(=O)[C@H](Cc2ccc(OC)cc2)N(C)C(=O)[C@@H]2CCCN2C(=O)[C@H](CC(C)C)NC(=O)[C@@H](C)C(=O)[C@H](C(C)C)OC(=O)C[C@@H]1OC(C)=O — within 1.5-fold, 10 µM
- CSCC[C@H](N)C(=O)N[C@@H](CCC(=O)O)C(=O)N[C@@H](Cc1c[nH]cn1)C(=O)N[C@@H](Cc1ccccc1)C(=O)N[C@@H](CCCN=C(N)N)C(=O)N[C@@H](Cc1c[nH]c2ccccc12)C(=O)NCC(=O)O — 2.2-fold lower, 4 µM
- CC[C@H](C)[C@H]1NC(=O)[C@@H](NC(=O)[C@@H](CC(C)C)N(C)C(=O)[C@@H]2CCCN2C(=O)[C@H](C)O)[C@@H](C)OC(=O)[C@@H]2CCc3ccccc3N2C(=O)[C@@H]2CCCN2C(=O)[C@H](CC(C)C)NC(=O)[C@@H](C)C(=O)[C@H](C(C)C)OC(=O)C[C@@H]1O — 3.3-fold lower, 2.7 µM
- COc1ccc(C[C@H]2C(=O)O[C@H](C)[C@H](NC(=O)[C@@H](CC(C)C)N(C)C(=O)[C@@H]3CCCN3C(=O)[C@H](C)O)C(=O)N[C@H](C(C)C)[C@@H](O)CC(=O)O[C@@H](C(C)C)C(=O)[C@H](C)C(=O)N[C@@H](CC(C)C)C(=O)N3CCC[C@H]3C(=O)N2C)cc1 — 3-fold lower, 3 µM
- COc1ccc(C[C@H]2C(=O)O[C@H](C)[C@H](NC(=O)[C@@H](CC(C)C)N(C)C(=O)C3CCCN3C(=O)[C@H](C)O)C(=O)N[C@H](C(C)C)[C@@H](O)CC(=O)O[C@@H](C(C)C)C(=O)[C@H](C)C(=O)N[C@@H](CC(C)C)C(=O)N3CCCC3C(=O)N2C)cc1 (stereo not given in full) — 9-fold lower, 1 µM
- COc1ccc(C[C@H]2C(=O)N[C@@H](C)C(=O)N(C)[C@H]3Cc4ccc(cc4)Oc4cc(ccc4OC)C[C@@H](C(=O)N[C@H](C)C(=O)N[C@@H](C)C(=O)N2C)N(C)C3=O)cc1 — 180-fold lower, 0.05 µM
- CC[C@H](C)[C@H]1NC(=O)[C@@H](NC(=O)[C@@H](CC(C)C)N(C)C(=O)C2CCCN2)[C@@H](C)OC(=O)[C@H](Cc2ccc(OC)cc2)N(C)C(=O)C2CCCN2C(=O)[C@H](CC(C)C)NC(=O)[C@@H](C)C(=O)[C@H](C(C)C)OC(=O)C[C@@H]1O (stereo not given in full) — 2.1-fold lower, 4.3 µM
- CC[C@H](C)[C@H]1NC(=O)[C@@H](NC(=O)[C@@H](CC(C)C)N(C)C(=O)C2C=CCN2C(=O)OC(C)(C)C)[C@@H](C)OC(=O)[C@H](Cc2ccc(OC)cc2)N(C)C(=O)C2CCCN2C(=O)[C@H](CC(C)C)NC(=O)[C@@H](C)C(=O)[C@H](C(C)C)OC(=O)C[C@@H]1O (stereo not given in full) — 1.7-fold lower, 5.3 µM
- C=CCOC(=O)N[C@@H](CC(C)C)C(=O)N1CCC[C@H]1C(=O)N(C)[C@@H](Cc1ccc(OC)cc1)C(=O)O[C@H](C)[C@H](NC(=O)[C@@H](CC(C)C)N(C)C(=O)[C@@H]1CCCN1C(=O)[C@H](C)O)C(=O)OCC[Si](C)(C)C — 12-fold higher, 112 µM
- CC[C@H](C)[C@H]1NC(=O)[C@@H](NC(=O)[C@@H](CC(C)C)N(C)C(=O)C2C=CCN2)[C@@H](C)OC(=O)[C@H](Cc2ccc(OC)cc2)N(C)C(=O)C2CCCN2C(=O)[C@H](CC(C)C)NC(=O)[C@@H](C)C(=O)[C@H](C(C)C)OC(=O)C[C@@H]1O (stereo not given in full) — 2.1-fold lower, 4.3 µM
- CC[C@H](C)[C@H]1NC(=O)[C@@H](NC(=O)[C@@H](CC(C)C)N(C)C(=O)C2CCCN2C(=O)[C@H](C)O)[C@@H](C)OC(=O)[C@H](Cc2ccccc2)N(C)C(=O)C2CCCN2C(=O)[C@H](CC(C)C)NC(=O)[C@@H](C)C(=O)[C@H](C(C)C)OC(=O)C[C@@H]1O (stereo not given in full) — 3.6-fold lower, 2.5 µM
- CC[C@H](C)[C@H]1NC(=O)[C@@H](NC(=O)[C@@H](CC(C)C)NC)[C@@H](C)OC(=O)[C@H](Cc2ccc(OC)cc2)N(C)C(=O)C2CCCN2C(=O)[C@H](CC(C)C)NC(=O)[C@@H](C)C(=O)[C@H](C(C)C)OC(=O)C[C@@H]1O (stereo not given in full) — 1.7-fold lower, 5.4 µM
- CC(=O)O[C@H](C)[C@H](NC(=O)[C@H](CC(C)C)N(C)C(=O)[C@@H]1CCCN1C(=O)[C@H](C)O)C(=O)OCc1ccccc1 (H-[Lac]P[NMeL]T(Ac)-OBn) — 31-fold higher, 276 µM
- COc1ccc(CCC(=O)O[C@H](C)[C@H](NC(=O)[C@H](CC(C)C)N(C)C(=O)[C@@H]2CCCN2C(=O)[C@H](C)O)C(=O)OCc2ccccc2)cc1 (H-[Lac]P[NMeL]T(Propanoyl(3-(4-MeO-Ph)))-OBn) — 45-fold higher, 405 µM
- CC[C@H](C)[C@H]1NC(=O)[C@@H](NC(=O)[C@@H](CC(C)C)N(C)C(=O)[C@@H]2CCCN2C(=O)[C@H](C)O)[C@@H](C)OC(=O)[C@H](Cc2ccc(OC)cc2)N(C)C(=O)[C@@H]2CCCN2C(=O)[C@H](CC(C)C)NC(=O)[C@H](C(C)C)OC(=O)C[C@@H]1O (H-[Lac]P[dNMeL]T[X2][Hiv]LP[NMeY](Me); ester 4-C) — 6.9-fold lower, 1.3 µM
- CC[C@H](C)[C@@H]1NC(=O)[C@@H]2CCCN2C(=O)[C@@H](CC(C)C)OC(=O)CCNC(=O)[C@H](C)N(C)C(=O)[C@H](C(C)C)N(C)C1=O (cyclo(I[NMeV][NMeA][βAla][dHica]P)) — higher, > 1000 µM
- CC[C@H](C)[C@H]1NC(=O)[C@@H](NC(=O)[C@@H](CC(C)C)N(C)C(=O)CCCCCNC(=O)c2ccc(C(=O)c3ccccc3)cc2)[C@@H](C)OC(=O)[C@H](Cc2ccc(OC)cc2)N(C)C(=O)C2CCCN2C(=O)[C@H](CC(C)C)NC(=O)[C@@H](C)C(=O)[C@H](C(C)C)OC(=O)C[C@@H]1O (stereo not given in full) ({Benzoyl(4-benzoyl)-Ahx}-[dNMeL]T[X1]L[ξP][NMeY](Me); ester 2-C) — 2.7-fold higher, 24 µM
- CC[C@H](C)[C@H]1NC(=O)[C@@H](NC(=O)[C@@H](CC(C)C)N(C)C(=O)CNC(=O)c2ccc(C(=O)c3ccccc3)cc2)[C@@H](C)OC(=O)[C@H](Cc2ccc(OC)cc2)N(C)C(=O)C2CCCN2C(=O)[C@H](CC(C)C)NC(=O)[C@@H](C)C(=O)[C@H](C(C)C)OC(=O)C[C@@H]1O (stereo not given in full) ({Benzoyl(4-benzoyl)}-G[dNMeL]T[X1]L[ξP][NMeY](Me); ester 3-C) — 2-fold lower, 4.5 µM
- CC[C@H](C)[C@H]1NC(=O)[C@@H](NC(=O)[C@@H](CC(C)C)N(C)C(=O)c2ccc(C(=O)c3ccccc3)cc2)[C@@H](C)OC(=O)[C@H](Cc2ccc(OC)cc2)N(C)C(=O)C2CCCN2C(=O)[C@H](CC(C)C)NC(=O)[C@@H](C)C(=O)[C@H](C(C)C)OC(=O)C[C@@H]1O (stereo not given in full) ({Benzoyl(4-benzoyl)}-[dNMeL]T[X1]L[ξP][NMeY](Me); ester 2-C) — 2.2-fold lower, 4 µM
- O=C(O)C1=CC(=C(c2ccc(O)c(C(=O)O)c2)c2ccc(O)c(C(=O)O)c2)C=CC1=O [AURINTRICARBOXYLIC ACID] — within 1.5-fold, 10 µM
- C=C(NC(=O)C(=C)NC(=O)c1ccc2c(n1)-c1coc(n1)C(=C)NC(=O)C(=C)NC(=O)c1nc(oc1C)C(=C)NC(=O)C(C(C)(C)O)NC(=O)C(=C)NC(=O)c1nc(oc1C)/C(=C/C)NC(=O)C(C(C)O)NC(=O)c1csc-2n1)C(N)=O (stereo not given) [BERNINAMYCIN] — 67-fold higher, 600 µM
- COc1ccc(C[C@H]2C(=O)N[C@@H](C)C(=O)N(C)[C@@H]3C(=O)N(C)[C@@H](Cc4ccc(O)c(c4)Oc4ccc(cc4)[C@@H]3O)C(=O)N[C@@H](C)C(=O)N[C@@H](C)C(=O)N2C)cc1 [BOUVARDIN] — 90-fold lower, 0.1 µM
- C[C@@H]1C[C@@H]([C@H](O)CC2CC(=O)NC(=O)C2)C(=O)[C@@H](C)C1 [CYCLOHEXIMIDE] — 1.8-fold lower, 5 µM
- CC[C@H](C)[C@H](NC(=O)[C@H](Cc1ccccc1)NC(=O)[C@H](C)NC(=O)[C@H](CC(=O)O)NC(=O)[C@H](CCCCN)NC(=O)[C@H](CO)NC(=O)[C@@H]1CCCN1C(=O)[C@@H]1CCC(=O)N1)C(=O)NCC(=O)N[C@@H](CC(C)C)C(=O)N[C@@H](CCSC)C(N)=O [ELEDOISIN] ([pGlu]PSKDAFIGLM-NH2) — 56-fold higher, 500 µM
- CC(=O)O[C@H]1C[C@@]2(C)[C@@H](C[C@@H](O)[C@H]3[C@@]4(C)CC[C@@H](O)[C@@H](C)[C@@H]4CC[C@@]32C)/C1=C(\CCC=C(C)C)C(=O)O [FUSIDIC ACID] — 44-fold higher, 400 µM
- C/C1=C\[C@H](C)C[C@H](C)OC(=O)C[C@H](c2ccc(O)cc2)NC(=O)[C@@H](Cc2c(Br)[nH]c3ccccc23)N(C)C(=O)[C@H](C)NC(=O)[C@@H](C)C1 [JASPAMIDE] — higher, > 500 µM
- H-ELNFTPNWGT-NH2 — higher, > 1000 µM

Reference: ChEMBL document CHEMBL1133447, “Inhibition of protein synthesis by didemnins: cell potency and SAR” (J Med Chem, 2000)
